The source of these data is ChEMBL document CHEMBL4321808, “Heteroaryl Phosphonates as Noncovalent Inhibitors of Both Serine- and Metallocarbapenemases” (J Med Chem, 2019).

The nature of data set [1]: Inhibition of N-terminal 6x-His-tagged Klebsiella pneumoniae KPC2 (25 to 293 residues) assessed as reduction in nitrocefin hydrolysis by spectrophotometry. The procedure, abridged: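 Purified recombinant KPC-2 at 1 nM in 100 mM Tris-HCl pH 7.0 with 0.01% Triton X-100, 37 °C, reaction started by enzyme. IC50 from sigmoidal fit; Ki by Cheng-Prusoff using the nitrocefin Km. Run in duplicate, or once or in triplicate for some compounds.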

Data set [2] is described as follows: Inhibition of N-terminal 6x-His/Sumo-tagged NDM-1 (29 to 270 residues) (unknown origin) expressed in Escherichia coli BL21 (DE3) assessed as reduction in nitrocefin hydrolysis by spectrophotometry. Details: species or system Bacteria; call rule not given here. The procedure, abridged:
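Metallo-enzyme assay in 50 mM HEPES pH 7.2 with 50 µM zinc sulfate, 0.01% Triton X-100 and 20 µg/mL BSA, 37 °C. NDM-1 was construct 1 with the His/SUMO tag cleaved, at 2 nM; VIM-2 had its His tag TEV-cleaved, at 0.5 nM.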

Data set [3] in a line: Inhibition of N-terminal 6x-His-tagged VIM-2 (unknown origin) expressed in Escherichia coli Rosetta 2 (DE3) assessed as reduction in nitrocefin hydrolysis by spectrophotometry. Details: species or system Bacteria. In short, it runs like this: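 Metallo-enzyme assay in 50 mM HEPES pH 7.2 with 50 µM zinc sulfate, 0.01% Triton X-100 and 20 µg/mL BSA, 37 °C. NDM-1 was construct 1 with the His/SUMO tag cleaved, at 2 nM; VIM-2 had its His tag TEV-cleaved, at 0.5 nM. Nitrocefin hydrolysis read at 486 nm; IC50 from sigmoidal fit, Ki by Cheng-Prusoff; mostly duplicate.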

The nature of data set [4]: Permeability in MDCK-MDR1 cells assessed as drug recovery. The format is ADME, cell-based, Canis lupus familiaris. The settings on record: dog.
Data set [5] has as its system Pseudomonas aeruginosa. The data set is described as follows: Inhibition of KPC2 in Pseudomonas aeruginosa 4135 assessed as potentiation of ceftazidime-induced antimicrobial activity by measuring ceftazidime MIC incubated for 18 to 20 hrs by CLSI based method (reference value: […] ug/ml).
For data set [6], the system named is Pseudomonas aeruginosa. The data set can be described thus: Inhibition of NDM1 in Pseudomonas aeruginosa 4129 assessed as potentiation of ceftazidime-induced antimicrobial activity by measuring ceftazidime MIC incubated for 18 to 20 hrs by CLSI based method (reference value: 128 ug/ml). The procedure, abridged:
(§1)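 CLSI broth microdilution in MHBII. Standardized inoculum was a 0.5 McFarland suspension diluted to about 5×10^5 CFU per well. Ceftazidime was tested over 64–0.006 µg/mL, with avibactam fixed at 4 µg/mL as the positive control.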

The subject of data set [7] is Pseudomonas aeruginosa. The data set is described as follows: Inhibition of NDM1 in efflux positive Pseudomonas aeruginosa 4177 assessed as potentiation of ceftazidime-induced antimicrobial activity by measuring ceftazidime MIC incubated for 18 to 20 hrs by CLSI based method (reference value: 128 ug/ml). The procedure, abridged: as §1
The target in data set [8] is Beta-lactamase VIM-2 (Pseudomonas aeruginosa) (UniProt Q9K2N0). The data set can be described thus: Inhibition of VIM-2 in efflux positive Pseudomonas aeruginosa 4402 assessed as potentiation of ceftazidime-induced antimicrobial activity by measuring ceftazidime MIC incubated for 18 to 20 hrs by CLSI based method (reference value: 32 ug/ml). In short, it runs like this:
as §1

The test system of data set [9] is Klebsiella pneumoniae. The data set can be described thus: Antimicrobial activity against Klebsiella pneumoniae C2 expressing KPC2 assessed as inhibition of microbial growth incubated for 18 to 20 hrs in presence of imipenem by CLSI based method. It is filed as functional.
Data set [10] has as its system Pseudomonas aeruginosa. The data set is described as follows: Antimicrobial activity against Pseudomonas aeruginosa 4135 expressing KPC2 assessed as inhibition of microbial growth incubated for 18 to 20 hrs in presence of imipenem by CLSI based method. It is filed as functional.
For data set [11], the system named is Pseudomonas aeruginosa. The data set can be described thus: Antimicrobial activity against Pseudomonas aeruginosa 4129 expressing NDM1 assessed as inhibition of microbial growth incubated for 18 to 20 hrs in presence of imipenem by CLSI based method. It is filed as functional.
For data set [12], the system named is Pseudomonas aeruginosa. The data set can be described thus: Antimicrobial activity against efflux positive Pseudomonas aeruginosa 4177 expressing NDM1 assessed as inhibition of microbial growth incubated for 18 to 20 hrs in presence of imipenem by CLSI based method. It is filed as functional.
For data set [13], the system named is Pseudomonas aeruginosa. The data set can be described thus: Antimicrobial activity against Pseudomonas aeruginosa 4882 expressing VIM2 assessed as inhibition of microbial growth incubated for 18 to 20 hrs in presence of imipenem by CLSI based method. The format is functional.
Data set [14] relates to Pseudomonas aeruginosa. The data set is described as follows: Antimicrobial activity against efflux positive Pseudomonas aeruginosa 4402 expressing VIM2 assessed as inhibition of microbial growth incubated for 18 to 20 hrs in presence of imipenem by CLSI based method. The format is functional.
Data set [15] is described as follows: Cytotoxicity in HEK293T cells assessed as cell recovery rate at 100 ug/ml incubated for 48 hrs by MTT assay relative to control. The settings on record: human, read-out: Activity. It is filed as cell-based, HEK-293T. The procedure, abridged: (§2)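 HEK293T cells grown in DMEM with 10% FBS and 1% penicillin/streptomycin. Compounds in DMSO were tested at 200–3.125 µg/mL, two-fold dilutions, for 48 h at 37 °C, 5% CO2. Viability by MTT, read at OD 570 nm; percent recovery calculated against solvent-only controls.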

Data set [16] can be described thus: Cytotoxicity in HEK293T cells assessed as cell recovery rate at 200 ug/ml incubated for 48 hrs by MTT assay relative to control. The format is cell-based, HEK-293T. The settings on record: human, read-out: Activity. In short, it runs like this: as §2
(Tetrazolium assays rely on reduction of a dye to a coloured formazan, in cell work by metabolically active cells.)

Data set [17] is described as follows: Half life in mouse liver microsomes. The format is ADME, Microsome.
A short description of data set [18]: Intrinsic clearance in mouse liver microsomes. The format is ADME, Microsome. (Liver microsomes are vesicles of endoplasmic reticulum, rich in cytochrome P450 enzymes.)
A short description of data set [19]: Kinetic solubility in pH 7.4 PBS. It is filed as physicochemical. The settings on record: buffer.
A short description of data set [20]: Apparent permeability from apical to basolateral side in MDCK-MDR1 cells. It is filed as ADME, cell-based, Canis lupus familiaris. The settings on record: dog.
Data set [21] is described as follows: Apparent permeability from basolateral to apical side in MDCK-MDR1 cells. The format is ADME, cell-based, Canis lupus familiaris. The settings on record: dog.
Data set [22] has as its system Klebsiella pneumoniae. The data set can be described thus: Inhibition of KPC2 in Klebsiella pneumoniae C2 assessed as potentiation of imipenem-induced antimicrobial activity by measuring imipenem MIC incubated for 18 to 20 hrs by CLSI based method (reference value: 512 ug/ml).
Data set [23] concerns the target Beta-lactamase VIM-2 (Pseudomonas aeruginosa) (UniProt Q9K2N0). The data set is described as follows: Inhibition of VIM-2 in Pseudomonas aeruginosa 4882 assessed as potentiation of imipenem-induced antimicrobial activity by measuring imipenem MIC incubated for 18 to 20 hrs by CLSI based method (reference value: 32 ug/ml).

Usually Ki stands for a dissociation constant, usually derived from enzyme kinetics or from competition with a known ligand. For the molecule `O=P(O)(O)Cc1ccnc2ccccc12`, the Ki is 326 µM in data set [1], “Not Active” in data set [2] and 30.3 µM in data set [3].

With `C[C@H]1O[C@@H](O[C@H]2[C@@H](O)C[C@H](O[C@H]3[C@@H](O)C[C@H](O[C@H]4CC[C@@]5(C)[C@H](CC[C@@H]6[C@@H]5C[C@@H](O)[C@]5(C)[C@@H](C7=CC(=O)OC7)CC[C@]65O)C4)O[C@@H]3C)O[C@@H]2C)C[C@H](O)[C@@H]1O` [DIGOXIN], the Drug recovery in [4] is listed as 105%.

In the case of `COc1ccc2c(CP(=O)(O)O)cc(=O)oc2c1`, the Ki in data set [2] (read-out: Ki) is 124 µM; in [3], 2.1 µM.

Turning to `COc1cc(C)cc2oc(=O)cc(CP(=O)(O)O)c12`, the Ki in [1] worked out at 11.9 µM.

In the case of `Cc1cc2oc(=O)cc(CP(=O)(O)O)c2cc1C`, the Ki in [2] (read-out: Ki) came out at 44.3 µM; in data set [3] it was 2.1 µM.

Consider `Cc1cc(F)c2c(CP(=O)(O)O)cc(=O)oc2c1`, for which the figures for the Ki in data set [1], in data set [2] (read-out: Ki) and in [3] were 8.5 µM, 230 µM and 3.3 µM, respectively.

In the case of `Cc1cc(C)c2c(CP(=O)(O)O)cc(=O)oc2c1`, the values for the Ki in data set [2] (read-out: Ki) and in data set [3] were 33.8 µM and 0.82 µM, respectively.

Broadly, the Papp is the rate of passage across a membrane or cell layer, normalised by area and donor concentration. With `O=c1cc(CP(=O)(O)O)c2c(Br)cc(Br)cc2[nH]1`, the figures for the Ki in [1], in data set [2] (read-out: Ki) and in [3] were 0.02 µM, 31.4 µM and 0.316 µM, respectively. Further, the MIC in the data set with Pseudomonas aeruginosa [5] was 2 µg/mL; with Pseudomonas aeruginosa [6], 8 µg/mL; with Pseudomonas aeruginosa [7] it was 32 µg/mL; in [8] it was 4 µg/mL; with Klebsiella pneumoniae [9] it was 16 to 128 µg/mL; in the data set with Pseudomonas aeruginosa [10], 128 µg/mL. Also, the MIC with Pseudomonas aeruginosa [11] is 128 µg/mL; with Pseudomonas aeruginosa [12], 128 µg/mL; with Pseudomonas aeruginosa [13], 128 µg/mL; with Pseudomonas aeruginosa [14] it was 128 µg/mL; with Klebsiella pneumoniae [22], 4 to 16 µg/mL; in data set [23], 2 µg/mL. Further, in data set [15], the viability at 48 h, 100 ug/ml is 88%. Besides, the viability at 48 h, 200 ug/ml in data set [16] came to 70%. The molecule further showed a t1/2 in [17] of over 2 h. In [18], this molecule displayed a CLH of under 11.6 µL/min/mg. In data set [19], this molecule yielded a Kinetic_solubility of 241 µM. Besides, the values for the Papp in data set [20] and in data set [21] were under 0.7 ×10⁻⁶ cm/s and under 0.2 ×10⁻⁶ cm/s, respectively. For the same molecule, the Drug recovery in data set [4] amounted to 91%.
